Test results as given in ChEMBL document CHEMBL4411269, “Required Immunoproteasome Subunit Inhibition Profile for Anti-Inflammatory Efficacy and Clinical Candidate KZR-616 ((2 S,3 R)- N-(( S)-3-(Cyclopent-1-en-1-yl)-1-(( R)-2-methyloxiran-2-yl)-1-oxopropan-2-yl)-3-hydroxy-3-(4-methoxyphenyl)-2-(( S)-2-(2-morpholinoacetamido)propanamido)propenamide)” (J Med Chem, 2018).
Activity calls are given as the source filed them. The calls are words filed in the database; no cut-off is given here.

Tests used:
Mus musculus [1] = assay: Antiarthritic activity in type 2 collagen antibody/LPS induced Balb/c mouse assessed as reduction in disease burden at 20 mg/kg, iv followed by dosing repeat on day 6, 8, 11, 13 and 15 and measured until day 18; assay type: functional, organism-based
Outline: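 CAIA in 7−8 week old female BALB/c mice on breeder chow. Induced with 1.75 mg of a 5-antibody anti-type II collagen cocktail iv on day 0, then 25 μg LPS ip on day 3. Dosed as single iv boluses in 10% (w/v) sulfobutyl ether−β-cyclodextrin/10 mM sodium citrate (pH 3.5); vehicle-treated group included.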

PBMC [2] = assay: Antiinflammatory activity in human PBMC assessed as reduction in anti-CD3/CD28 antibody-stimulated TNF-alpha expression at 125 nM preincubated for 1 hr followed by anti-CD3/CD28 antibody stimulation measured after 24 hrs in presence of KZR-504 by ELISA; assay type: functional, cell-based
Outline: (§1)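 Healthy-donor PBMC, thawed from cryopreservation, 250 000 cells/well in RPMI 1640/5% FBS. Pretreated 1 h at 37 °C with compound alone or combined (0.1% DMSO final), washed 4 times, then stimulated 24 h with anti-CD3 and anti-CD28 antibodies. TNFα and IFNγ in supernatants by electrochemiluminescent ELISA; expressed relative to DMSO-treated controls (n = 6).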

Mus musculus [3] = assay: In vivo inhibition of LMP2 in Balb/c mouse splenocytes at 20 mg/kg, iv followed by dosing repeat on day 6, 8, 11, 13 and 15 and measured on 1 hr post last dose; assay type: functional, organism-based
Outline: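 BALB/c mice dosed iv bolus in 10% sulfobutyl ether−β-cyclodextrin/10 mM sodium citrate pH 3.5; tissues taken 1 h after administration. Splenocytes strained and red cells lysed; kidney frozen, then bead-homogenized. Hypotonic lysate (20 mM Tris pH 8, 5 mM EDTA) at 1 mg/mL (spleen) or 5 mg/mL (kidney) run in the ProCISE active-site ELISA. Background-subtracted, protein-normalized activity relative to vehicle animals; n = 3.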

[4] = Half life in Balb/c mouse at 2 mg/kg, iv; assay type: ADME, organism-based; conditions: in vivo
Outline: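 Female BALB/c mice aged 7−8 weeks, given 2 mg/kg iv in 25% PEG300/WFI. Cardiac blood taken at 2, 5, 10, 20, 30, 60 and 120 min postdose into sodium heparin and processed to plasma (n = 3/time point). Proteins precipitated with acetonitrile; drug measured by LC−MS/MS. Noncompartmental analysis of mean concentrations at nominal times and target doses.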

[5] = target: T1, Proteasome subunit beta type-10 (Mus musculus, UniProt O35955); assay: Inhibition of MECL1 in mouse A20 cells by ELISA; assay type: cell-based
T1 sequence (O35955 whole entry): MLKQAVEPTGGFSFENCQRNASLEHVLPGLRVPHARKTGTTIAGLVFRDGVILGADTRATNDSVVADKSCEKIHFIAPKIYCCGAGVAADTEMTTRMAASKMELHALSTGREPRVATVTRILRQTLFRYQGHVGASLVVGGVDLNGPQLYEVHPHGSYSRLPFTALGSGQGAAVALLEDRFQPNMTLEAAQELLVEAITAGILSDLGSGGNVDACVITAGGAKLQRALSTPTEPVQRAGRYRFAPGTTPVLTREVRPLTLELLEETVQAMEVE
Outline: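 Mouse A20 B-cell lymphoma cell lysate (1 mg/mL, hypotonic 20 mM Tris pH 8, 5 mM EDTA) treated with serially diluted compound for 1 h at 25 °C. Then 5 μM biotinylated active-site probe for 2 h at 25 °C, guanidine denaturation and streptavidin bead capture. Subunit-specific antibody and HRP chemiluminescence, signal normalized to protein, IC50 from percent activity versus DMSO controls.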

PBMC [6] = assay: Antiinflammatory activity in human PBMC assessed as reduction in LPS-stimulated p40 subunit of […] expression at 250 nM preincubated for 1 hr followed by LPS stimulation measured after 24 hrs by ELISA; assay type: functional, cell-based
Outline: (§2)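 Cryopreserved healthy-donor PBMC in RPMI 1640 with 5% heat-inactivated FBS, 250 000 cells/well. Compound (0.1% DMSO final) for 1 h at 37 °C, 5% CO2, then 4 washes with medium. Stimulated with 1 μg/mL LPS for 24 h; supernatant TNFα, IL-6 and IL-12/23p40 by electrochemiluminescent immunoassay. Mean level relative to DMSO controls, n = 6.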

[7] = target: T2, Proteasome subunit beta type-8 (Homo sapiens, UniProt P28062); assay: Inhibition of LMP7 in human MOLT4 cells by ELISA; assay type: cell-based
T2 sequence (P28062 whole entry): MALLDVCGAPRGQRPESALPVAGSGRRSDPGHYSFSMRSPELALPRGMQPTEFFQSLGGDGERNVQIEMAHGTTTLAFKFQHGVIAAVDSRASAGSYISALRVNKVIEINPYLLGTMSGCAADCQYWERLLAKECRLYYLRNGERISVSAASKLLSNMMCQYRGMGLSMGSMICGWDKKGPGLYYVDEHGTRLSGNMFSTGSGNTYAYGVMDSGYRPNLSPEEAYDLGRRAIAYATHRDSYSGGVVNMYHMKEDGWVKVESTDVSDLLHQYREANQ

PBMC [8] = assay: Antiinflammatory activity in human PBMC assessed as reduction in LPS-stimulated TNF-alpha expression at 250 nM preincubated for 1 hr followed by LPS stimulation measured after 24 hrs by ELISA; assay type: functional, cell-based; outline: as §2
Mus musculus [9] = assay: Antiarthritic activity in type 2 collagen antibody/LPS induced Balb/c mouse assessed as reduction in disease burden at 5 mg/kg, iv followed by dosing repeat on day 6, 8, 11, 13 and 15 and measured until day 18
PBMC [10] = assay: Antiinflammatory activity in human PBMC assessed as reduction in anti-CD3/CD28 antibody-stimulated TNF-alpha expression at 250 nM preincubated for 1 hr followed by anti-CD3/CD28 antibody stimulation measured after 24 hrs by ELISA; assay type: functional, cell-based; outline: as §1
PBMC [11] = assay: Cytotoxicity in human PBMC assessed as reduction in cell viability at 250 nM relative to control; assay type: cell-based
[12] = target: T3, Proteasome subunit beta type-8 (Homo sapiens) (UniProt P28062); assay: Inhibition of LMP7 in human PBMC at 250 nM by ELISA
T3 sequence (whole entry): T2 sequence (P28062 whole entry)
Outline: (§3)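 Cryopreserved healthy-donor human PBMC in RPMI 1640 with 5% heat-inactivated FBS, exposed to compound (0.1% DMSO final) for 1 h at 37 °C, 5% CO2, then washed. Subunit-specific active-site occupancy read by ProCISE: biotinylated active-site probe binding, denaturation, streptavidin capture, subunit-specific antibody and HRP chemiluminescence. Signal normalized to protein and expressed relative to DMSO controls.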

[13] = target: T4, Proteasome subunit beta type-9 (Homo sapiens) (UniProt P28065); assay: Inhibition of LMP2 in human PBMC at 250 nM by ELISA; outline: as §3
T4 sequence (whole entry): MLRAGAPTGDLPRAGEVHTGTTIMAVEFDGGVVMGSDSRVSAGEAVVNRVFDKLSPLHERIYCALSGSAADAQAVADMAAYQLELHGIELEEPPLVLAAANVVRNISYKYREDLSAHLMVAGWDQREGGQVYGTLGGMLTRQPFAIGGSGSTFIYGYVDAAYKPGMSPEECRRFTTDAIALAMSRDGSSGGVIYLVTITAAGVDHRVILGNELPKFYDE

| half-life [4] | IC50 [5] | IC50 [7] | inhibition [12] | inhibition [13] | SMILES | Activity (Mus musculus [1]) | Activity (PBMC [2]) | inhibition (Mus musculus [3]) | Activity (PBMC [6]) | Activity (PBMC [8]) | Activity (Mus musculus [9]) | Activity (PBMC [10]) | Activity (PBMC [11]) |
| --- | --- | --- | --- | --- | --- | --- | --- | --- | --- | --- | --- | --- | --- |
| < 7 min | – | – | – | – | COc1ccc(C[C@H](NC(=O)[C@@H](C)NC(=O)[C@H]2CC[C@H](O)CC2)C(=O)N[C@@H](CC2=CCCC2)C(=O)[C@@]2(C)CO2)cc1 | inactive | Active | Active | – | – | – | – | – |
| – | 0.522 µM | 0.039 µM | – | – | COc1ccc([C@@H](O)[C@H](NC(=O)[C@H](C)NC(=O)CN2CCOCC2)C(=O)N[C@@H](CC2=CCCC2)C(=O)[C@@]2(C)CO2)cc1 [ZETOMIPZOMIB] | – | – | – | Active | Active | Active | Active | – |
| – | 0.305 µM | 0.346 µM | Active | Active | Cc1ccc(CC[C@H](NC(=O)[C@H](Cc2ccccc2)NC(=O)[C@H](CC(C)C)NC(=O)CN2CCCCCC2)C(=O)[C@@]2(C)CO2)cc1 | – | – | – | inactive | inactive | – | inactive | 30% |
